# Screening results from PubChem.
# A selection: hits, their analogues and other compounds. The true share with any hit is near 4.5%.
# GPR7 antag – GPR7 receptor antagonists, primary screen, cell-based, fluorescence, single concentration. Neuropeptides B/W receptor type 1 (Homo sapiens), P48145. GPR7-expressing cells, fluorescence antagonist assay. inhibition, % at 4.4 µM. 290,000 compounds, 1.1% hits; in the data active = inhibition above about 16%, passing the limit was not always enough;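 note: cells stimulated with the agonist NPW; 0% = agonist with vehicle and 100% = vehicle without agonist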
# Target sequence (P48145 whole entry, looked up): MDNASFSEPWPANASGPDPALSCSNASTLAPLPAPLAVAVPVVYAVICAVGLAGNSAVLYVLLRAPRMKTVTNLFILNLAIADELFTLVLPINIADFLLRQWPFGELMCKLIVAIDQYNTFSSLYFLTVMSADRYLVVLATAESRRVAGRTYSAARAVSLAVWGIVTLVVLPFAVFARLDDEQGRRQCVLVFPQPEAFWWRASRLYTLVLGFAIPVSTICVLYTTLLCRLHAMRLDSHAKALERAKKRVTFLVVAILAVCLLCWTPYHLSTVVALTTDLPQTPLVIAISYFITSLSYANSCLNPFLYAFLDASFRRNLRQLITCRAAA
# OX1R antag-1 – OX1R (HCRTR1) antagonists, primary screen, fluorescence, CHO/OX1R cells, Fluo-8 calcium, orexin A; AID 434989, 2010; Orexin/Hypocretin receptor type 1 (Homo sapiens), O43613; inhibition, % at 5 µM; 330,000 compounds, 0.43% hits; Fluo-8 calcium fluorescence;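 active = inhibition above its plate's threshold, mean inhibition of all tested compounds on the plate plus 3 SD, cut at about 37% in these data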;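 note: 0% = orexin A challenge wells and 100% = SB-334867-A antagonist wells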
# OX1R antag-2 – antagonists of human orexin 1 receptor (OX1R) | inhibition, % at 6.6 µM | AID 485270, 2010 | OX1R-expressing cells, FRET antagonist read-out | 330,000 compounds, 1.8% hits | Orexin/Hypocretin receptor type 1 (Homo sapiens), O43613; in the data active = inhibition mostly above about 38%, no sharp cut-off; inactive = mostly below about 40%;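 note: 0% = agonist challenge alone and 100% = reference antagonist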
# TAAR1 antagonist – human TAAR1 antagonists, primary screen, Fluo-8 calcium fluorescence, CHO RD-HGA16 cells; Trace amine-associated receptor 1 (Homo sapiens), Q96RJ0; antagonist; inhibition, % at 3 µM; 360,000 compounds, 1.5% hits; AID 624466, 2012;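 active = inhibition above a per-plate cutoff, the mean inhibition of test compounds on that plate plus 3 SD, cut at about 49% in these data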;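 note: 0% = DMSO plus EC80 beta-PEA response and 100% = DMSO alone without agonist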
# Target sequence (Q96RJ0 whole entry, looked up): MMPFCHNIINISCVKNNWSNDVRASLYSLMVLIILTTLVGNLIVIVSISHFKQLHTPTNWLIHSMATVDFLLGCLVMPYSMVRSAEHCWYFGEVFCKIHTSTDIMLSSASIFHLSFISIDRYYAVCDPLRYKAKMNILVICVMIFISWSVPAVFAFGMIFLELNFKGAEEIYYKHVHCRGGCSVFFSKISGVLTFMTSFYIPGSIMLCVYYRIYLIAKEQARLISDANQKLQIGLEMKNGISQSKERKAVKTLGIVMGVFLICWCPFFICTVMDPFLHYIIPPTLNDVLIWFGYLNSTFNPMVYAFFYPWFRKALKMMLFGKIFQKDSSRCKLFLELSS
#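 test system = CHO RD-HGA16 cells bearing hTAAR1 | replication = singlicate | controls = DMSO-only wells and EC80 β-PEA-stimulated wells | reagent = EC80 β-phenethylamine stimulus | read-out basis = percent inhibition of PEA-evoked calcium signal, max/basal emission ratio | schedule = seeding 17-24 h prior, 75-min 37 °C, 30-min RT dye loading | signal = kinetic Fluo-8 calcium fluorescence measurement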
# TAAR1 agonist – human TAAR1 agonists, primary screen, Fluo-8 calcium fluorescence, CHO RD-HGA16 cells; Trace amine-associated receptor 1 (Homo sapiens), Q96RJ0; vehicle wells 0%, saturating PEA agonist 100%; activation, % at 3 µM; 360,000 compounds, 0.99% hits; AID 624467, 2012;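 active = activation above the mean activation of all test compounds in the run plus 3 SD, cut at about 38% in these data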
#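 Assay system – CHO-derived RD-HGA16 cells with stable Gα16 and human TAAR1 · Compound dosing – one-point dosing at 3 µM (nominal) · Incubation – 17-24 h seeding, 75 min 37 °C dye, 30 min RT · Measured by – kinetic Fluo-8 calcium fluorescence · Control set – DMSO vehicle as 0%, PEA at EC100 as 100% · Repeats – single well for each compound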
# CHO parental Ca – ATP-evoked calcium signal inhibitors, parental CHO, primary screen, counter-screen for OX1R antagonist project, cell-based, fluorescence, Fluo-8 calcium dye | parental CHO-K1, ATP-induced calcium, Fluo-8 fluorescence | 330,000 compounds, 0.63% hits | inhibition, % at 5.6 µM;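 active = inhibition above that plate's mean sample inhibition plus 3 SD, cut at about 26% in these data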;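 note: 0% = ATP-challenged DMSO wells and 100% = DMSO wells without ATP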
#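 material = parental CHO cells | also added = ATP as calcium-mobilizing challenge | dosing = single point at 5.6 µM | detection = intracellular calcium via Fluo-8 no-wash fluorescent dye | read-out = % inhibition | benchmarks = low control ATP plus DMSO, high control DMSO only | repeats = one well per compound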
# * = called active by the depositor; nt = no result given.
SMILES,GPR7 antag,OX1R antag-1,OX1R antag-2,TAAR1 antagonist,TAAR1 agonist,CHO parental Ca
CCc1nc2ccc(C(=O)N3CCN(C)CC3)cn2c1N(C)CCC(C)C,nt,nt,nt,-14,2,nt
CCOC(=O)C1=CCN(S(=O)(=O)c2ccc(F)cc2)C1c1ccc(F)cc1 (stereo unspecified),nt,nt,nt,-25,-2,nt
CCN1CCN(C(c2nnnn2Cc2ccc3c(c2)OCO3)C(C)C)CC1 (stereo unspecified),2,-19,11,4,1,-6
COc1ccc(C(=O)Nc2cccc3ccccc23)cc1,10,-10,22,-2,1,-11
CC(=O)c1ccc(NC(=O)c2ccc3nc(-c4ccco4)c(-c4ccco4)nc3c2)cc1,-1,-29,36,nt,nt,-2
COC(=O)N/N=C/c1cn(CCOc2ccccc2)c2ccccc12,-7,-18,51,25,11,-11
O=C(O)Cn1c(SCCOc2ccccc2)nc2ccccc21,-5,8,43*,-1,20,-11
Cc1ccc(NC(=O)c2nc[nH]c2C(=O)NCCCCNC(=O)c2[nH]cnc2C(=O)Nc2ccc(C)cc2)cc1,nt,-10,1,60*,18,-9
CC1CCN(c2ccc(-c3cccs3)nn2)CC1,4,-7,-4,-16,-3,-2
CCOc1ccccc1NC(=O)CCN(c1ccc(C)cc1)S(=O)(=O)c1ccccc1,13,1,55,-6,-1,-23
Cc1cccc2sc(N(CCCN(C)C)C(=O)c3ccc(S(=O)(=O)N4CCc5ccccc5C4)cc3)nc12,21,-13,16,33,39*,-12
CN(C)S(=O)(=O)Oc1ccc(C(=O)Nc2cccc(C(F)(F)F)c2)cc1,1,1,51*,41,6,53*
O=C(Nc1ccccc1)c1cc([N+](=O)[O-])ccc1NCc1cccnc1,5,-11,11,-1,0,-13
CCn1c(SCc2nc(CC(=O)Nc3ccccc3OC)no2)nnc1-c1cccs1,-9,-6,70*,-2,8,-16
Cc1ccc(Nc2nc(NCCO)nc3c2cnn3C)cc1Cl,4,-37,25,4,38*,-16
COc1cccc2cc(C(=O)NC3CC4CCC3C4)oc12 (stereo unspecified),0,-26,16,20,0,-10
CCc1cccc2c(C(=O)Cn3nnc(-c4ccc(OC)c(OC)c4)n3)c[nH]c12,-2,69*,45*,40,27,42*
CCOc1ccccc1OCC(=O)Nc1ccc(N2CCCCC2)cc1,17*,-5,15,0,2,-13
CC(C)Cc1nnc(NC(=O)CCC(=O)NC2CCCCCC2)s1,-13,-23,12,-8,3,-12
CCC1Sc2ccc(S(=O)(=O)CCC(=O)Nc3cccc(Br)c3)cc2NC1=O (stereo unspecified),-8,-14,6,49*,7,-28
Cc1cc(-c2ccc(C)c(S(=O)(=O)NCc3ccc(Br)cc3)c2)on1,-9,6,23,24,-2,-2
Cc1cc(N2CCCC2)ccc1/C=C1\NC(=S)N(C)C1=O,-11,48*,31,32,51*,41*
COCCNS(=O)(=O)c1ccc2c(c1)C(=O)c1cc(S(=O)(=O)NCCOC)ccc1-2,13,-3,66*,2,4,2
Cc1cccc(C(=O)NNC(=O)c2ccccc2)c1,5,-7,-2,2,2,-3
Cc1ccc(S(=O)(=O)N2[C@H](CC(=O)c3cccc4ccccc34)OC[C@@H]2C)cc1,nt,nt,nt,-10,4,nt
SMILES,GPR7 antag,OX1R antag-1,OX1R antag-2,TAAR1 antagonist,TAAR1 agonist,CHO parental Ca
COc1cc(/C=N/NC(=O)c2ccc(C)nc2)cc([N+](=O)[O-])c1O,8,-24,43*,-8,6,-16
COc1cccc(CNC(=O)[C@H]2CCCN2C(=O)[C@H]2CCCN2C(=O)c2ccc(F)c(C(F)(F)F)c2)c1,nt,nt,nt,-5,1,nt
C=CCN1C(=O)c2ccc(C(=O)OCC(=O)N(CC)C3CCS(=O)(=O)C3)cc2C1=O (stereo unspecified),nt,-5,42*,-21,14,-8
CCOC(=O)[C@H](C)N1[C@H](C)[C@H](c2ccccc2)Oc2ccc(Cl)cc2S1(=O)=O,nt,nt,nt,-19,-2,nt
COc1cc(C)nc(N2CCCC(C(=O)Nc3cccc(Cl)c3Cl)C2)n1 (stereo unspecified),16*,-28,28,-4,4,-20
CCN(C(=O)CSc1nnc(-c2ccccc2)o1)c1c(N)n(Cc2ccccc2)c(=O)[nH]c1=O,5,1,70*,-9,0,-17
COCc1c(C(=O)OCc2nc(N)nc(Nc3ccccc3C)n2)oc2ccccc12,1,16,47*,0,11,-25
CCOc1cccc(-c2c(C(=O)N/N=C/c3ccc(C)o3)nnn2-c2nonc2N)c1,2,4,11,24,62*,5
Nc1ccc2c3c(cccc13)-c1ccccc1-2,nt,nt,nt,72*,82*,nt
Cc1cccc(C(=O)N=c2c(C#N)cc3c(=O)n4cccc(C)c4nc3n2Cc2ccco2)c1,2,-20,44,-3,0,-16
O=C1C=CC(=O)N1,nt,-7,9,-13,5,0
Cc1sc2ncnc(NCC3COc4ccccc4O3)c2c1C (stereo unspecified),15,29,45,12,1,62*
C#CCOc1c(/C=C\c2nc(O)c([N+](=O)[O-])c(=O)[nH]2)cc(Br)cc1OC,-12,1,53*,-18,1,2
O=C(Nc1nc(-c2cccs2)c(C(=O)C(F)(F)F)s1)c1ccccc1,-4,-26,60*,34,0,-6
Cc1cccn2c(=O)c3cc(C(=O)NCC4CCCO4)c(=N)n(CCN4CCOCC4)c3nc12 (stereo unspecified),-9,-5,162*,-6,13,-18
Cc1cn(CC(=O)NCC2CCCO2)c(=O)[nH]c1=O (stereo unspecified),nt,nt,nt,-6,0,nt
CN1CCc2c(sc(NC(=O)c3ccc(S(=O)(=O)N4CCc5ccccc54)cc3)c2C(N)=O)C1,6,-1,23,50*,27,-4
O=C(O)C1CCCN1C(=O)c1cccc(Cl)c1 (stereo unspecified),nt,nt,nt,-21,2,nt
COc1cc(/C=N/NC(=O)Cc2ccccc2)cc([N+](=O)[O-])c1O,-15,0,54*,-6,3,-2
Cc1cc(C)c(S(=O)(=O)N(C)CC(=O)NCc2cccnc2)c(C)c1,2,-9,11,-9,10,-5
